From ChEMBL document CHEMBL4396897, “Potent 5-Cyano-6-phenyl-pyrimidin-Based Derivatives Targeting DCN1-UBE2M Interaction” (J Med Chem, 2019) come the findings set out here.

In general, Ki refers to the dissociation constant of the complex between target and ligand, obtained from inhibition or displacement.

The structures appear in SMILES notation.

Assay [1] relates to A549. The experiment in a line: Induction of apoptosis in human A549 cells assessed as late apoptotic cells at 10 uM after 48 hrs by Annexin V-FITC/propidium iodide staining based flow cytometry (reference value: 2.61%). The class given is functional. A general note: A flow cytometer gives signals particle by particle.
A further assay has as its target T1, DCN1-like protein 3 (Homo sapiens, UniProt Q8IWE4).
T1 sequence (Q8IWE4 whole entry): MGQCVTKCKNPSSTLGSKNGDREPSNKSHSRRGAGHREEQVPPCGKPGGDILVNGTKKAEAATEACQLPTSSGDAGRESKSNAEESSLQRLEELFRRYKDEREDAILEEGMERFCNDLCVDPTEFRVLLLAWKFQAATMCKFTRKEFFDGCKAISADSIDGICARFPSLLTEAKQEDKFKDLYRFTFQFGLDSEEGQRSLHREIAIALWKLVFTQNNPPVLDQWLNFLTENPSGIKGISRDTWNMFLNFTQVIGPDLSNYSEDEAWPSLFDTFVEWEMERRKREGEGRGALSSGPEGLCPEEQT
The experiment in a line: Binding affinity to N-terminal GST tagged recombinant DCN3 (unknown origin) (86 to 304 residues) expressed in Escherichia coli BL21(DE3) assessed as reduction in DCN1/FAM-labelled N-terminal acetylated UBE2M (1 to 21 residues) protein-protein interaction after 30 mins by HTRF assay. The procedure, abridged:
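HTRF competition: 5nM GST-tagged DCN (1-5) and 5nM AcUBE2M1-21-biotin peptide, with streptavidin-XL665 and anti-GST cryptate, in 100mM phosphate buffer pH 6.5 with 0.02% Tween-20. Cocktail pre-incubated 30min at room temperature, compound added, then 30min more. Excitation 320nm, emission 615/665nm. Ki from three independent repeats, mean ± SD.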
On the technique in general: In TR-FRET formats the signal depends on donor and acceptor labels being close together.

For the next assay, the system named is NCI-H1975. The experiment in a line: Induction of apoptosis in human NCI-NCI-H1975 cells assessed as early apoptotic cells at 10 uM after 48 hrs by Annexin V-FITC/propidium iodide staining based flow cytometry (reference value: 2.47%). Type of assay: functional.
In assay [2] the test system is A549. The experiment in a line: Induction of apoptosis in human A549 cells assessed as viable cells at 5 uM after 48 hrs by Annexin V-FITC/propidium iodide staining based flow cytometry (reference value: 92.9%). Type of assay: functional. Particulars: A549, 48 h, read-out: Activity.

`C#CCSc1nc(Sc2nccs2)c(C#N)c(-c2ccc(C)cc2)n1`: the Activity worked out at 81.1% in the assay on A549 [1] and 33.2% in the assay with NCI-H1975. Also, the Ki at DCN1-like protein 3 worked out at 592 nM. In the assay with A549 [2], the viability at 5 µM is 52.6%.
